Assay results taken from ChEMBL document CHEMBL2434884, “Natural product derived antiprotozoal agents: synthesis, biological evaluation, and structure-activity relationships of novel chromene and chromane derivatives” (J Med Chem, 2013).

Columns and labels:
[1] = tested on: Trypanosoma brucei rhodesiense; test: Antiprotozoal activity against trypomastigote form of Trypanosoma brucei rhodesiense STIB 900 assessed as parasite growth inhibition; type: functional, organism-based
[2] = Selectivity index, ratio of IC50 for rat L6 cells to ratio of IC50 for trypomastigote form of Trypanosoma brucei rhodesiense STIB 900; type: toxicity, cell-based; settings: read-out: Selectivity Index
[3] = tested on: L6; test: Cytotoxicity against rat L6 cells; type: cell-based
Procedure, shortened: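 L6 rat skeletal myoblasts; cytotoxicity IC50 determined at the Swiss Tropical and Public Health Institute by an earlier standard protocol.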

[4] = tested on: Leishmania tarentolae; test: Antiprotozoal activity against promastigote form of Leishmania tarentolae P10 assessed as parasite growth inhibition after 48 hrs by MTT assay; type: functional, organism-based; settings: P10, 48 h
Procedure, shortened: (§1)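 Promastigotes of nonpathogenic lizard-infecting L. tarentolae strain P10, cultured in hemin-supplemented BHI medium; IC50 determined.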

[5] = tested on: Plasmodium falciparum; test: Potency index, ratio of chloroquine IC50 to compound IC50 for chloroquine/pyrimethamine-resistant erythrocytic form of Plasmodium falciparum K1; type: functional
[6] = Selectivity index, ratio of IC50 for rat L6 cells to ratio of IC50 for chloroquine/pyrimethamine-resistant erythrocytic form of Plasmodium falciparum K1; type: toxicity, cell-based; settings: read-out: Selectivity Index
[7] = tested on: Plasmodium falciparum; test: Antiprotozoal activity against chloroquine/pyrimethamine-resistant erythrocytic form of Plasmodium falciparum K1 assessed as parasite growth inhibition; type: functional, organism-based
[8] = tested on: Trypanosoma cruzi; test: Antiprotozoal activity against intracellular amastigote form of Trypanosoma cruzi Tulahuen C4 assessed as parasite growth inhibition; type: functional, organism-based
[9] = Selectivity index, ratio of IC50 for rat L6 cells to ratio of IC50 for axenic amastigote form of Leishmania donovani MHOM/ET/67/L82; type: toxicity, cell-based; settings: read-out: Selectivity Index
[10] = tested on: Leishmania donovani; test: Antiprotozoal activity against axenic amastigote form of Leishmania donovani MHOM/ET/67/L82 assessed as parasite growth inhibition; type: functional, organism-based
[11] = tested on: Trypanosoma cruzi; test: Antiprotozoal activity against Trypanosoma cruzi assessed as parasite growth inhibition; type: functional, organism-based
Procedure, shortened: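 T. cruzi intracellular amastigote stage, Tulahuen C4 strain; assayed at the Swiss Tropical and Public Health Institute by an earlier standard protocol.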

[12] = tested on: Leishmania donovani; test: Antiprotozoal activity against Leishmania donovani assessed as parasite growth inhibition
[13] = tested on: Leishmania tarentolae; test: Antiprotozoal activity against Leishmania tarentolae assessed as parasite growth inhibition; type: functional, organism-based; procedure, shortened: as §1

Row | IC50 [11] | Structure (SMILES) | IC50 [1] | selectivity ratio [2] | IC50 [3] | IC50 [4] | Ratio IC50 [5] | selectivity ratio [6] | IC50 [7] | IC50 [8] | selectivity ratio [9] | IC50 [10] | IC50 [12] | IC50 [13]
1 |  | CC(NCCCc1ccccc1)c1cc2c(cc1O)OC(C)(C)C=C2 (stereo not drawn) | 5.31 µM | 5.08 | 27 µM | 6.2 µM | 25 | 1820 | 0.01 µM |  |  |  |  | 
2 |  | C/C=C(/C)C(=O)OC(C)c1cc2c(cc1OC)OC(C)(C)C=C2 (stereo not drawn) | 157 µM | 0.89 | 139 µM | 21.3 µM |  | 7.35 | 18.9 µM | 61.4 µM | 3 | 46.2 µM |  | 
3 |  | COc1cc2c(cc1C(C)OCc1ccccc1)C=CC(C)(C)O2 (stereo not drawn) | 76.1 µM | 0.58 | 43.9 µM | 1.53 µM |  | 4.64 | 9.48 µM | 45 µM | 2.1 | 21.2 µM |  | 
4 |  | COc1cc2c(cc1C(C)OCCc1ccccc1)C=CC(C)(C)O2 (stereo not drawn) | 180 µM | 0.69 | 123 µM | 1.17 µM |  | 2.08 | 59.9 µM | 56.7 µM | 1.9 | 63.5 µM |  | 
5 |  | COc1cc2c(cc1C(C)OC/C=C/c1ccccc1)C=CC(C)(C)O2 (stereo not drawn) | 94.7 µM | 0.68 | 64.4 µM | 0.86 µM |  |  |  | 73 µM | 2.8 | 23 µM |  | 
6 |  | COc1cc2c(cc1C(C)NC(=O)c1ccccc1)C=CC(C)(C)O2 (stereo not drawn) | 23.4 µM | 1.45 | 34.8 µM | 8.61 µM |  | 3.01 | 11.5 µM | 36.8 µM | 1.3 | 26.3 µM |  | 
7 |  | COc1cc2c(cc1C(C)NC(=O)Cc1ccccc1)C=CC(C)(C)O2 (stereo not drawn) | 103 µM | 0.83 | 86.5 µM | 7.69 µM |  | 2.79 | 31 µM | 44.7 µM | 1.6 | 53.8 µM |  | 
8 |  | COc1cc2c(cc1C(C)NC(=O)/C=C/c1ccccc1)C=CC(C)(C)O2 (stereo not drawn) | 35.9 µM | 2.99 | 107 µM | 1.78 µM |  |  |  | 23.1 µM | 4.1 | 26.3 µM |  | 
9 |  | COc1cc2c(cc1C(C)NCc1ccccc1)C=CC(C)(C)O2 (stereo not drawn) | 2.38 µM | 8.83 | 21 µM | 2.4 µM |  | 32.8 | 0.64 µM | 33.9 µM | 0.13 | 159 µM |  | 
10 |  | COc1cc2c(cc1C(C)NCCc1ccccc1)C=CC(C)(C)O2 (stereo not drawn) | 2.22 µM | 6.93 | 15.4 µM | 1.04 µM |  | 6.34 | 2.42 µM | 9.1 µM | 0.12 | 127 µM |  | 
11 |  | COc1cc2c(cc1C(C)NCCCc1ccccc1)C=CC(C)(C)O2 (stereo not drawn) | 1.03 µM | 1.05 | 1.08 µM | 0.22 µM |  | 1.27 | 0.85 µM | 13.6 µM | 0.01 | 101 µM |  | 
12 |  | COc1cc2c(cc1C(C)NCCCCc1ccccc1)C=CC(C)(C)O2 (stereo not drawn) | 3.15 µM | 1.5 | 4.73 µM | 0.77 µM |  | 3.35 | 1.41 µM | 4.19 µM | 0.07 | 71.7 µM |  | 
13 |  | COc1ccc(CNC(C)c2cc3c(cc2OC)OC(C)(C)C=C3)cc1 (stereo not drawn) | 2.42 µM | 6.13 | 14.9 µM | 9.8 µM |  | 16 | 0.93 µM | 33.1 µM | 0.07 | 225 µM |  | 
14 |  | COc1cc2c(cc1C(C)N[C@H](C)c1ccccc1)C=CC(C)(C)O2 (stereo partly drawn) | 2.02 µM | 7.85 | 15.9 µM | 8.61 µM |  | 22.1 | 0.72 µM |  |  |  |  | 
15 |  | COc1cc2c(cc1C(C)N[C@@H](C)c1ccccc1)C=CC(C)(C)O2 (stereo partly drawn) | 5.1 µM | 3.23 | 16.5 µM | 9.01 µM |  | 44.4 | 0.37 µM |  |  |  |  | 
16 |  | COc1cc2c(cc1C(C)NC/C=C/c1ccccc1)C=CC(C)(C)O2 (stereo not drawn) | 5.84 µM | 2.5 | 14.6 µM | 3.26 µM |  | 3.32 | 4.41 µM | 8.13 µM | 0.23 | 62.4 µM |  | 

Row | IC50 [11] | Structure (SMILES) | IC50 [1] | selectivity ratio [2] | IC50 [3] | IC50 [4] | Ratio IC50 [5] | selectivity ratio [6] | IC50 [7] | IC50 [8] | selectivity ratio [9] | IC50 [10] | IC50 [12] | IC50 [13]
17 |  | CCNC(C)c1cc2c(cc1OC)OC(C)(C)C=C2 (stereo not drawn) | 22.8 µM | 7.71 | 176 µM | 8.76 µM |  | 22 | 8.12 µM | 91.5 µM | 0.48 | 365 µM |  | 
18 |  | CCCCNC(C)c1cc2c(cc1OC)OC(C)(C)C=C2 (stereo not drawn) | 8.19 µM | 6.41 | 52.5 µM | 6.25 µM |  | 12.6 | 4.18 µM | 25.2 µM |  |  |  | 
19 |  | CCN(CC)CCCC(C)NC(C)c1cc2c(cc1OC)OC(C)(C)C=C2 (stereo not drawn) | 1.86 µM | 22.5 | 41.9 µM | 3.24 µM |  | 17.5 | 2.39 µM | 35.5 µM |  |  |  | 
20 |  | COc1cc2c(cc1C(C)NCC1CCCCC1)C=CC(C)(C)O2 (stereo not drawn) | 2.16 µM | 6.69 | 14.5 µM | 0.65 µM |  | 5.88 | 2.46 µM | 12.9 µM | 0.1 | 139 µM |  | 
21 |  | COc1cc2c(cc1C(C)N1CCOCC1)C=CC(C)(C)O2 (stereo not drawn) | 96.2 µM | 1.63 | 157 µM | 12.4 µM |  | 15.9 | 9.92 µM | 110 µM | 1.06 | 148 µM |  | 
22 |  | COc1cc2c(cc1C(C)N1CCCC1)C=CC(C)(C)O2 (stereo not drawn) | 41.1 µM | 4.31 | 177 µM | 18.6 µM |  | 10.8 | 16.4 µM | 68.2 µM | 0.66 | 270 µM |  | 
23 |  | COc1cc2c(cc1C(C)N(C)CCCc1ccccc1)C=CC(C)(C)O2 (stereo not drawn) | 3.17 µM | 5.12 | 16.3 µM | 9.01 µM |  | 13.5 | 1.24 µM | 9.17 µM | 0.19 | 84.3 µM |  | 
24 |  | COc1cc2c(cc1C(C)NCc1ccccc1)CCC(C)(C)O2 (stereo not drawn) | 4.98 µM | 3.08 | 15.3 µM | 270 µM |  | 10.1 | 1.51 µM | 13.3 µM | 4.1 | 3.7 µM |  | 
25 |  | COc1cc2c(cc1C(C)NCCc1ccccc1)CCC(C)(C)O2 (stereo not drawn) | 4.15 µM | 3.48 | 14.5 µM | 126 µM |  | 5.8 | 2.49 µM | 12.1 µM | 8.4 | 1.73 µM |  | 
26 |  | COc1cc2c(cc1C(C)NCCCc1ccccc1)CCC(C)(C)O2 (stereo not drawn) | 2.27 µM | 1.15 | 2.63 µM | 129 µM |  | 1.23 | 2.13 µM | 5.35 µM |  |  |  | 
27 |  | COc1cc2c(cc1C(C)NCCCCc1ccccc1)CCC(C)(C)O2 (stereo not drawn) | 1.84 µM | 2.87 | 5.28 µM | 90.6 µM |  | 3.94 | 1.34 µM | 5.03 µM | 9.3 | 0.57 µM |  | 
28 |  | CCCCNC(C)c1cc2c(cc1OC)OC(C)(C)CC2 (stereo not drawn) | 7.82 µM | 7.54 | 59 µM |  |  | 18.3 | 3.22 µM | 38.4 µM | 5.5 | 10.8 µM |  | 
29 |  | CC(NCc1ccccc1)c1cc2c(cc1O)OC(C)(C)C=C2 (stereo not drawn) | 6.18 µM | 17.7 | 109 µM | 12.4 µM | 10 | 6760 | 0.02 µM |  |  |  |  | 
30 | 1.57 µM | O=C(Cn1ccnc1[N+](=O)[O-])NCc1ccccc1 [BENZNIDAZOLE] |  |  |  |  |  |  |  |  |  |  |  | 
31 |  | CCCCCCCCCCCCCCCCOP(=O)([O-])OCC[N+](C)(C)C [MILTEFOSINE] |  |  |  |  |  |  |  |  |  |  | 0.361 µM | 
32 |  | N=C(N)c1ccc(OCCCCCOc2ccc(C(=N)N)cc2)cc1 [PENTAMIDINE] |  |  |  |  |  |  |  |  |  |  |  | 0.03 µM
